Source: PubChem (The Scripps Research Institute Molecular Screening Center)
Only some compounds are listed: those with a hit (about 1.4% of all), similar ones and a draw of the others.
Fh CTSL1 inh – blocks F. hepatica cathepsin L1 in PFM18AAP counter-screen; inhibition, % at 5.96 µM; recombinant F. hepatica cathepsin L1, Z-Leu-Arg-MCA fluorescence; AID 1906; actives 0.49% (n = 300,000);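 active = inhibition above the mean of all tested compounds plus 3 SD, set per screening campaign, cut at about 17% in these data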;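 also: 0% = plate median of test compound wells and 100% = 1 µM Z-Phe-Ala-diazomethylketone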
ZTA DNA inh – ZTA (EBV) inhibition in EBNA-1 counter-screen | ZTA-DNA binding, fluorescence polarization | inhibition, % at 11 µM | actives 0.15% (n = 320,000); in the data active = inhibition above about 33%
Target sequence (P03206 whole entry, looked up): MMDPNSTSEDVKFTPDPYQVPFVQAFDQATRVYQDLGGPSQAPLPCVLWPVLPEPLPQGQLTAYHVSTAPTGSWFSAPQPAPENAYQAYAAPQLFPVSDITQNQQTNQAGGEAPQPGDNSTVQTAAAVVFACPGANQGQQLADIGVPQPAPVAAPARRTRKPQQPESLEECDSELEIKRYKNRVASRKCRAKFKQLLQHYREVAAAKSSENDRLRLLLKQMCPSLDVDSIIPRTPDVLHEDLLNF
NS3 helicase inh – blocks Hepatitis C virus NS3 helicase unwinding; NS3 helicase DNA unwinding, Cy5 molecular beacon fluorescence; actives 0.56% (n = 290,000); inhibition, % at 10.9 µM; AID 1800;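 active = inhibition above the mean of all tested compounds plus 3 SD, set per campaign, cut at about 35% in these data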;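 also: 0% = DMSO wells and 100% = thioflavine S control wells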
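Compound dosing – single dose, 10.9 µM nominal final, DMSO 0.8% final · System – NS3 helicase fragment of HCV · Buffer or medium – MOPS pH 6.5, MgCl2, DTT, Tween20, BSA · Signal – Cy5 beacon fluorescence read at start and 1 h · Also added – annealed dual-labelled DNA beacon duplex, ATP-started · Schedule – 1 h at 25 °C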
EBNA-1 inhibitor – blocks EBNA-1 binding to DNA; actives 0.34% (n = 300,000); EBNA-1 DNA binding, fluorescence polarization; inhibition, % at 14.8 µM; in the data active = inhibition above about 28%
NS3 hel confirm – confirmation of Hepatitis C virus NS3 helicase inhibitors | NS3 helicase DNA unwinding, Cy5 molecular beacon fluorescence | shares compounds with NS3 helicase inh | inhibition, % at 10.9 µM | actives 31% (n = 1,600) | AID 1943;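 active = inhibition above the mean of all tested compounds plus 3 SD, cutoff set per campaign, cut at about 36% in these data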
FID counter trip – intercalator displacement, NS3 helicase counter-screen; AID 1945; shares compounds with NS3 helicase inh; inhibition, % at 7.9 µM; actives 4% (n = 1,600); DNA fluorescent intercalator displacement, fluorescence; in the data active = inhibition above about 37%;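 also: 0% = vehicle and 100% = reference compound; higher means more displacement of ethidium bromide from the DNA hairpin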
Active calls of the source: *; / = no result given.

SMILES	Fh CTSL1 inh	ZTA DNA inh	NS3 helicase inh	EBNA-1 inhibitor	NS3 hel confirm	FID counter trip
CCOC(=O)c1ccc(S(=O)(=O)N2CCC(C(=O)NCc3ccccc3OC)CC2)cc1	/	10	/	/	/	/
O=C(NN=C1CCN(Cc2ccccc2)CC1)c1cc2ccccc2cc1O	7	7	39*	14	29	-12
O=S(=O)(O)c1cccc2c(N=Nc3ccc(O)c4ncccc34)cccc12	8	28	84*	27	77*	9
CCc1nnc(NC(=O)c2cc(-c3ccco3)nc3ccccc23)s1	5	11	38*	5	-9	-7
O=C(O)C/C(=C\c1ccc2c(c1)OCO2)c1nc2ccccc2s1	2	8	18	14	/	/
O=C(COC(=O)/C=C/c1ccco1)Nc1cccc([N+](=O)[O-])c1	-15	1	38*	18	-18	-5
CC(CCC(=O)O)C1CCC2C3CCC4C[C@H](O)CCC4(C)C3CC(=O)C12C (some centres undefined)	6	1	40*	4	-21	-13
CCC1C/C(=C\c2cc(OC)c(OC)cc2OC)C(=O)/C(=C/c2cc(OC)c(OC)cc2OC)C1 (centres undefined)	4	24	-25	2	/	/
COc1cccc(OCCOc2ccc(/C=C3\C(=N)N4N=C(S(C)(=O)=O)SC4=NC3=O)cc2OC)c1	/	/	48*	/	53*	21
Fc1ccc(NC(=S)Nc2cccc3ccccc23)cc1F	-1	-10	44*	0	10	6
CCCCc1cc2c(c(NC(C)=O)n1)c(=O)oc1ccccc12	1	18	-5	15	/	/
Cc1ccc2nc(-c3ccc(SCC(=O)O)nc3)[nH]c2c1	2	-6	6	1	/	/
CC1CCCN(c2ccc(C(=O)OCn3nnc4ccccc4c3=O)cc2[N+](=O)[O-])C1 (centres undefined)	5	1	-3	9	/	/
C#CCOc1c(Cl)cc(/C=C2/C(=O)ON=C2C)cc1OCC	3	-12	57*	-1	71*	16
CN(C)c1ccc(/C=N/NC2=NS(=O)(=O)c3ccccc32)cc1	-2	5	40*	-5	-6	-14
CCCN1CCN(CCCNC(=O)c2cc3c(=O)[nH]c4ccccc4c3s2)CC1	-2	9	-1	-1	/	/
CC(NC(=O)CNC(=O)c1sc2ccccc2c1Cl)c1ccc(S(N)(=O)=O)cc1 (centres undefined)	-1	-13	/	-2	/	/
N#Cc1c(Cl)cccc1N1CCC(C(N)=O)CC1	1	3	14	2	/	/
O=C(NCCN1CCOCC1)c1ccncc1	2	1	2	-17	/	/
Cc1cc(-c2nc3c4c5c(sc4[nH]c(=O)n3n2)CCC5)c(C)o1	-4	14	41*	-3	76*	8
CC(C)CSC1=NSC2=NC(=O)/C(=C\c3cccs3)C(=N)N12	8	0	37*	0	53*	12
O=C(O)CCn1cc(C(=O)O)c(-c2ccccc2)n1	3	-4	45*	5	-12	2
COc1ccccc1Nc1cc(C(=O)N2CCc3ccccc3C2)c2ccccc2n1	1	-2	-5	8	/	/
Cc1cc(O)c(C(C)C)cc1NC1=NS(=O)(=O)c2ccccc21	-1	9	-6	2	/	/
COC(=O)c1cc(N=Cc2c(O)c3ccccc3oc2=O)cc(C(=O)OC)c1	-1	13	40*	-15	4	10
COCCn1c(=O)[nH]c(=O)c2c1nc(-c1ccc(-c3ccc(Cl)cc3[N+](=O)[O-])o1)n2Cc1ccccc1	1	-9	36*	-7	-6	-38
O=C(c1cccc(F)c1)N1CCN(c2cc(N3CCCCC3)c(F)cc2[N+](=O)[O-])CC1	1	-10	1	-7	/	/
COc1cc(/C=C2/C(=O)N(c3ccc(C(=O)O)cc3)N=C2C)cc(OC)c1O	/	/	22	/	/	/
CSc1nsc(SCC(=O)Nc2ccc(Br)cn2)n1	-5	-2	16	-8	/	/
